Compound activity from PubChem.
In the library only some 3.1% were active in any assay of this set; here they are far more common.
OX1R antag-1: antagonists of human orexin 1 receptor (OX1R). OX1R-expressing cells, FRET antagonist read-out. 330,000 tested, 1.8% active. AID 485270. inhibition, % at 6.6 µM. O43613; in the data active = inhibition mostly above about 38%, no sharp cut-off; inactive = mostly below about 40%
OX1R antag-2: human HCRTR1 antagonism; O43613; CHO/OX1R cells, Fluo-8 calcium fluorescence, orexin A; inhibition, % at 5 µM; 330,000 tested, 0.43% active; AID 434989;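 active = inhibition above its plate's threshold, mean inhibition of all tested compounds on the plate plus 3 SD, cut at about 37% in these data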
CHO parental Ca: signal in parental CHO cells, OX1R antagonist counter-screen; parental CHO-K1, ATP-induced calcium, Fluo-8 fluorescence; inhibition, % at 5.6 µM; 330,000 tested, 0.63% active; AID 463079;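 active = inhibition above that plate's mean sample inhibition plus 3 SD, cut at about 26% in these data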
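material = parental CHO cells | also added = ATP as calcium-mobilizing challenge | dosing = single point at 5.6 µM | detection = intracellular calcium via Fluo-8 no-wash fluorescent dye | read-out = % inhibition | benchmarks = low control ATP plus DMSO, high control DMSO only | repeats = one well per compound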
GalR3 antag: blocks the human galanin receptor 3 | O60755 | HEK293 GalR3-CNG cAMP membrane potential fluorescence; galR3 body fused to GalR1 C-terminus | inhibition, % at 3 µM | 360,000 tested, 0.44% active | AID 651719;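 active = inhibition above the screen-wide average plus 3 SD, cut at about 13% in these data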;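 also: forskolin and galanin both at EC90 stimulate the cells; cAMP rise reported by CNG channel membrane potential dye signal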
Target sequence (O60755 1-299 limits assumed): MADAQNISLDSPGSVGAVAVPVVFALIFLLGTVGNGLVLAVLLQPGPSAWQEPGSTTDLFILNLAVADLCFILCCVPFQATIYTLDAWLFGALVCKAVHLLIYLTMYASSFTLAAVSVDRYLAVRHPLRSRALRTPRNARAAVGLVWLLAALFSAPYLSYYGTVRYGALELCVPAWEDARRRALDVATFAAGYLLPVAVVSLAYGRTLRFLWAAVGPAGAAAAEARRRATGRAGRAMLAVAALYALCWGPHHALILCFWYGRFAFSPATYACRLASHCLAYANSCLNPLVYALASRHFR
GPR7 antag: human neuropeptides B/W receptor 1 antagonism | P48145 | GPR7-expressing cells, fluorescence antagonist assay | inhibition, % at 4.4 µM | 290,000 tested, 1.1% active | AID 1861; in the data active = inhibition above about 16%, passing the limit was not always enough;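 also: cells stimulated with the agonist NPW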
Target sequence (P48145 whole entry, looked up): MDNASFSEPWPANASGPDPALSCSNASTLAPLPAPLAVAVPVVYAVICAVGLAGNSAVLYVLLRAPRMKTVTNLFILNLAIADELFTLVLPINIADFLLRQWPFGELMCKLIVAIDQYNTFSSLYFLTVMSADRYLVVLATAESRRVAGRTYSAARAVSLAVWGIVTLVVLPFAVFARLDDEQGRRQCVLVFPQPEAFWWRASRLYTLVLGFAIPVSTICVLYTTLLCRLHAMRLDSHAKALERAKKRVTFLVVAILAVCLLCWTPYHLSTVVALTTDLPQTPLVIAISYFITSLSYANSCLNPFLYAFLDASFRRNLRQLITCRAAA
GPR7 antag conf: confirmation of human GPR7 antagonists; shares compounds with GPR7 antag; GPR7-expressing cells, calcium fluorescence antagonist mode; inhibition, % at 4.4 µM; 2,400 tested, 52% active; in the data active = inhibition above about 24%;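 also: stimulated with the GPR7 agonist NPW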
MCHR1 antagonist: counter-screen for GPR7 antagonists: antagonists of human MCHR1 | shares compounds with GPR7 antag | MCHR1-expressing cells, fluorescence antagonist assay | inhibition, % at 4.4 µM | 2,400 tested, 62% active | AID 2148; in the data active = inhibition above about 22%
A number is an active result.

Results for CCc1nc2ccc(C(=O)NCCCN3CCCC3=O)cn2c1N(CC)C(C)=O ?
GalR3 antag: inactive

How did Nc1nonc1C(=O)NCCNCc1ccccc1OCc1ccccc1F do in these assays?
OX1R antag-1: inactive; OX1R antag-2: inactive; CHO parental Ca: inactive; GalR3 antag: inactive; GPR7 antag: 29; GPR7 antag conf: 36; MCHR1 antagonist: 33

Results for Cc1[nH]c2ccccc2c1CC(=O)Nc1ccc(Nc2cccnc2)c(-c2ccc(Oc3ccccc3)cc2)c1 ?
GalR3 antag: inactive

What do the screens show for `CC(C)(C)NC(=O)C1c2ccccc2OCC(=O)N1Cc1ccccc1` (stereo not drawn)?
GalR3 antag: inactive

What do the screens show for `Cc1ccc(C(=O)N/N=C\c2ccc([N+](=O)[O-])o2)cn1`?
OX1R antag-1: 70; OX1R antag-2: inactive; CHO parental Ca: inactive; GalR3 antag: inactive; GPR7 antag: 26; GPR7 antag conf: inactive; MCHR1 antagonist: inactive

Results for CCc1ccc(OCc2nnc(NC(=O)c3cccs3)s2)cc1 ?
OX1R antag-1: inactive; OX1R antag-2: inactive; CHO parental Ca: inactive; GalR3 antag: inactive; GPR7 antag: 25; GPR7 antag conf: inactive; MCHR1 antagonist: inactive

Results for Cc1ccc(S(=O)(=O)Nc2ccc3nc(C)sc3c2)cc1 ?
OX1R antag-1: inactive; OX1R antag-2: inactive; CHO parental Ca: inactive; GPR7 antag: inactive

What do the screens show for `COC(=O)C1=C(C)N(Cc2cccc(C(F)(F)F)c2)C(=NCc2ccccc2C(F)(F)F)NC1c1ccc(Cl)cc1` (stereo not drawn)?
GalR3 antag: inactive

How did O=C(Nc1cccc(Cl)c1)Nc1cccc(Cl)c1 do in these assays?
OX1R antag-1: 92; OX1R antag-2: 39; CHO parental Ca: 74; GalR3 antag: inactive; GPR7 antag: 21; GPR7 antag conf: 46; MCHR1 antagonist: 64

Results for Cc1oc2c(C)c(O)ccc2c(=O)c1-c1cnn(-c2ccccc2)c1 ?
OX1R antag-1: inactive; OX1R antag-2: inactive; CHO parental Ca: inactive; GalR3 antag: inactive; GPR7 antag: 28; GPR7 antag conf: inactive; MCHR1 antagonist: inactive

What do the screens show for `O=C(Cc1ccc([N+](=O)[O-])cc1)Nc1ccc(Cl)cc1`?
OX1R antag-1: inactive; OX1R antag-2: inactive; CHO parental Ca: inactive; GalR3 antag: inactive; GPR7 antag: inactive

What do the screens show for `N#Cc1cccc(NC(=O)COc2ccc(-n3ccnc3)cc2)c1`?
OX1R antag-1: inactive; OX1R antag-2: inactive; CHO parental Ca: 23; GalR3 antag: inactive; GPR7 antag: 24; GPR7 antag conf: inactive; MCHR1 antagonist: 44

Results for O=c1[nH]c(=S)[nH]c2c1CN(Cc1ccc(F)cc1)CC2 ?
OX1R antag-1: inactive; OX1R antag-2: inactive; CHO parental Ca: inactive; GalR3 antag: inactive; GPR7 antag: 30; GPR7 antag conf: inactive; MCHR1 antagonist: inactive

Results for CCN(CC)S(=O)(=O)c1ccc(O)c(C(=O)OCC(=O)N2CCCc3ccccc32)c1 ?
GalR3 antag: inactive

Results for O=C(c1cccc([N+](=O)[O-])c1)N1CCN(c2cccc(Cl)c2)CC1 ?
OX1R antag-1: inactive; OX1R antag-2: inactive; CHO parental Ca: inactive; GalR3 antag: inactive; GPR7 antag: 23; GPR7 antag conf: 31; MCHR1 antagonist: 24

How did N#CCCN1CCN(Cc2cc(-c3ccccc3)ccc2O)CC1 do in these assays?
OX1R antag-1: inactive; OX1R antag-2: inactive; CHO parental Ca: inactive; GalR3 antag: inactive; GPR7 antag: 30.7; GPR7 antag conf: inactive; MCHR1 antagonist: inactive

Results for OCCNCCOc1ccccc1-c1ccccc1 ?
OX1R antag-1: inactive; OX1R antag-2: inactive; CHO parental Ca: inactive; GalR3 antag: inactive; GPR7 antag: inactive

How did CC1C(=O)N(Cc2cn(CCC3OCCCO3)nn2)CCS(=O)(=O)N1Cc1ccc(-c2cccc(CO)c2)cc1 (stereo not drawn) do in these assays?
GalR3 antag: inactive

What do the screens show for `O=[N+]([O-])c1ccc(NCCNS(=O)(=O)c2ccccc2)cc1`?
OX1R antag-1: inactive; OX1R antag-2: inactive; CHO parental Ca: inactive; GalR3 antag: inactive; GPR7 antag: 25; GPR7 antag conf: 28; MCHR1 antagonist: 32

What do the screens show for `Clc1ccc(OCCOCCNCc2ccccc2)cc1Cl`?
OX1R antag-1: inactive; OX1R antag-2: inactive; CHO parental Ca: inactive; GalR3 antag: inactive; GPR7 antag: 90; GPR7 antag conf: inactive; MCHR1 antagonist: 27

How did CCc1cccc(CC)c1NC(=O)Cn1c(-c2ccc(F)cc2)noc1=O do in these assays?
OX1R antag-1: inactive; OX1R antag-2: inactive; CHO parental Ca: inactive; GalR3 antag: inactive; GPR7 antag: 27; GPR7 antag conf: inactive; MCHR1 antagonist: inactive

What do the screens show for `CCOC(=O)[C@]12CCCC=C1N(Cc1ccccc1)C(=O)[C@H](CC(=O)NCc1cccc3ccccc13)C2`?
GalR3 antag: inactive

What do the screens show for `O=C(Nc1ccc(S(=O)(=O)N2CCCCC2)cc1)c1ccc(CN2CCOCC2)cc1`?
OX1R antag-1: inactive; OX1R antag-2: inactive; CHO parental Ca: inactive; GPR7 antag: 60; GPR7 antag conf: 62; MCHR1 antagonist: 83

How did NC(=S)N/N=C/c1c(O)ccc2ccccc12 do in these assays?
OX1R antag-1: inactive; OX1R antag-2: inactive; CHO parental Ca: inactive; GalR3 antag: inactive; GPR7 antag: 23; GPR7 antag conf: inactive; MCHR1 antagonist: inactive

Results for O=C(NC1CCCCC1)C1c2ccccc2OCC(=O)N1Cc1ccco1 (stereo not drawn) ?
GalR3 antag: inactive

What do the screens show for `Fc1ccc(CNCCC(Cc2ccccc2)c2ccco2)cc1` (stereo not drawn)?
OX1R antag-1: inactive; OX1R antag-2: inactive; CHO parental Ca: inactive; GalR3 antag: inactive; GPR7 antag: 29; GPR7 antag conf: 44; MCHR1 antagonist: 40

How did Cn1cc(SCC(=O)NCc2ccc(F)cc2)c2ccccc21 do in these assays?
OX1R antag-1: inactive; OX1R antag-2: inactive; CHO parental Ca: inactive; GalR3 antag: inactive; GPR7 antag: inactive

Results for CC1(C)CC(=O)C=C(c2ccccc2-c2ccc3c(c2)OCO3)C1=O ?
GalR3 antag: inactive

How did Clc1ccc2c(c1)C(N1CCNCC1)Cc1ccccc1S2 (stereo not drawn) do in these assays?
OX1R antag-1: inactive; OX1R antag-2: inactive; CHO parental Ca: inactive; GPR7 antag: 28; GPR7 antag conf: 53; MCHR1 antagonist: 65
